# Data: ChEMBL document CHEMBL1124186, “Synthesis and evaluation of tylosin-related macrolides modified at the aldehyde function: a new series of orally effective antibiotics” (1988)
# Assays:
# Streptococcus [1] = assay: In vitro antimicrobial activity against aerobic bacteria Streptococcus G Kruder; type: functional; conditions: Streptococcus; read-out: MIC
# Rattus norvegicus [2] = assay: Peripheral plasma levels in rats after oral administration of 100 mg/kg dose for 2 hr; type: functional, organism-based; set-up: dose 100 mg/kg
# In short: (§1)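 Rats received 100 mg/kg orally and were sampled for peripheral plasma. Concentrations were measured by Micrococcus luteus agar-diffusion microbiological assay in Antibiotic Medium 1, with zone sizes converted using the standard curve for the appropriate compound. Each value is the average of three rats per time point.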
# Mus musculus [3] = assay: Peripheral plasma levels in mice after oral administration of 50 mg/kg dose for 4 hr; type: functional, organism-based; set-up: dose 50 mg/kg
# In short: (§2)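 Mice were given the compound orally and sampled for peripheral plasma at each time point. Plasma was assayed microbiologically against Micrococcus luteus seeded in Antibiotic Medium 1. Inhibition zone sizes were read, and concentrations were calculated from each compound's own standard curve. Each value is the mean of five mice per time point.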
# Mus musculus [4] = assay: Peripheral plasma levels in mice after oral administration of 50 mg/kg dose for 1 hr; type: functional, organism-based; set-up: dose 50 mg/kg; in short: as §2
# Bacteroides fragilis [5] = assay: In vitro antimicrobial activity against anaerobic bacteria bacteroides fragilis 111; type: functional
# [6] = In vitro antimicrobial activity against anaerobic bacteria peptostreptococcus intermedius 1264; type: functional
# Rattus norvegicus [7] = assay: Peripheral plasma levels in rats after oral administration of 100 mg/kg dose for 0.5 hr; type: functional, organism-based; set-up: dose 100 mg/kg; in short: as §1
# Enterococcus faecium = assay: In vitro antimicrobial activity against Streptococcus faecium X66; type: functional, streptococcus fae-cium
# Streptococcus [8] = assay: In vitro antimicrobial activity against aerobic bacteria Streptococcus B 5; type: functional
# [9] = test system: Staphylococcus epidermidis; assay: In vitro antimicrobial activity against Staphylococcus epidermidis EPI1; type: functional
# Staphylococcus aureus [10] = assay: In vitro antimicrobial activity against aerobic bacteria Staphylococcus aureus V140,; type: functional
# Mus musculus [11] = assay: Peripheral plasma levels in mice after oral administration of 100 mg/kg dose for 2 hr; type: functional, organism-based; set-up: dose 100 mg/kg; in short: as §2
# Streptococcus [12] = assay: In vitro antimicrobial activity against aerobic bacteria Streptococcus D 8043; type: functional
# Haemophilus influenzae [13] = assay: In vitro antimicrobial activity against aerobic bacteria Haemophilus influenzae 76; type: functional
# Clostridioides difficile = assay: In vitro antimicrobial activity against anaerobic bacteria Clostridium difficile 2994; type: functional
# Mus musculus [14] = assay: Peripheral plasma levels in mice after oral administration of 50 mg/kg dose for 0.25 hr; type: functional, organism-based; set-up: dose 50 mg/kg; in short: as §2
# Haemophilus influenzae [15] = assay: In vitro antimicrobial activity against aerobic bacteria Haemophilus influenzae MX366,; type: functional
# Streptococcus pneumoniae [16] = assay: In vivo effective dose against experimental infections in mice Strep. pneumoniae park when administered sc; type: functional
# Streptococcus pneumoniae [17] = assay: In vivo effective dose against experimental infections in mice Strep. pneumoniae park when administered orally; type: functional; conditions: po
# Streptococcus sanguinis = assay: In vitro antimicrobial activity against aerobic bacteria Streptococcus sanguis MX132; type: functional
# Staphylococcus aureus [18] = assay: In vitro antimicrobial activity against aerobic bacteria Staphylococcus aureus V135; type: functional
# Streptococcus [19] = assay: In vitro antimicrobial activity against aerobic bacteria Streptococcus D 2041; type: functional
# Bacteroides fragilis [20] = assay: In vitro antimicrobial activity against anaerobic bacteria bacteroides fragilis 1877; type: functional
# Anaerococcus prevotii = assay: In vitro antimicrobial activity against anaerobic bacteria peptococcus prevoti 1281; type: functional
# Rattus norvegicus [21] = assay: Peripheral plasma levels in rats after oral administration of 100 mg/kg dose for 4 hr; type: functional, organism-based; set-up: dose 100 mg/kg; in short: as §1
# Mus musculus [22] = assay: Peripheral plasma levels in mice after oral administration of 100 mg/kg dose for 0.5 hr; type: functional, organism-based; set-up: dose 100 mg/kg; in short: as §2
# Rattus norvegicus [23] = assay: Peripheral plasma levels in rats after oral administration of 100 mg/kg dose for 1 hr; type: functional, organism-based; set-up: dose 100 mg/kg; in short: as §1
# [24] = test system: Staphylococcus epidermidis; assay: In vitro antimicrobial activity against aerobic bacteria Streptococcus epi 222; type: functional
# Phocaeicola vulgatus = assay: In vitro antimicrobial activity against anaerobic bacteria bacteroides vulgatus 1211; type: functional
# Clostridium septicum = assay: In vitro antimicrobial activity against anaerobic bacteria clostridium septicum 1128; type: functional
# Rattus norvegicus [25] = assay: Peripheral plasma levels in rats after oral administration of 100 mg/kg dose for 0.25 hr; type: functional, organism-based; set-up: dose 100 mg/kg; in short: as §1
# [26] = test system: Prevotella melaninogenica; assay: In vitro antimicrobial activity against anaerobic bacteria bacteroides melaninogenicus 1856,; type: functional
# Mus musculus [27] = assay: Peripheral plasma levels in mice after oral administration of 50 mg/kg dose for 2 hr; type: functional, organism-based; set-up: dose 50 mg/kg; in short: as §2
# Staphylococcus aureus [28] = assay: In vivo effective dose against experimental infections in mice Staphylococcus aureus X1 when administered sc; type: functional
# Clostridium perfringens = assay: In vitro antimicrobial activity against anaerobic bacteria clostridium perfringens 81,; type: functional
# Streptococcus [29] = assay: In vitro antimicrobial activity against aerobic bacteria Streptococcus D 9960; type: functional
# Mus musculus [30] = assay: Peripheral plasma levels in mice after oral administration of 50 mg/kg dose for 0.5 hr; type: functional, organism-based; set-up: dose 50 mg/kg; in short: as §2
# Mus musculus [31] = assay: Peripheral plasma levels in mice after oral administration of 100 mg/kg dose for 1 hr; type: functional, organism-based; set-up: dose 100 mg/kg; in short: as §2
# Staphylococcus aureus [32] = assay: In vitro antimicrobial activity against aerobic bacteria Staphylococcus aureus 513E; type: functional
# Eikenella corrodens = assay: In vitro antimicrobial activity against anaerobic bacteria bacteroides corrodens 1874; type: functional
# Collinsella aerofaciens = assay: In vitro antimicrobial activity against anaerobic bacteria eubacterium aerofaciens 1235; type: functional
# Staphylococcus aureus [33] = assay: In vitro antimicrobial activity against Staphylococcus aureus X1; type: functional
# [34] = test system: Staphylococcus epidermidis; assay: In vitro antimicrobial activity against aerobic bacteria Streptococcus epi 270; type: functional
# Mus musculus [35] = assay: Peripheral plasma levels in mice after oral administration of 100 mg/kg dose for 4 hr; type: functional, organism-based; set-up: dose 100 mg/kg; in short: as §2
# [36] = test system: Fusobacterium necrophorum; assay: In vitro antimicrobial activity against anaerobic bacteria usobacterium necrophorum 6054A; type: functional
# Streptococcus pneumoniae [37] = assay: In vitro antimicrobial activity against Streptococcus pneumoniae; type: functional
# [38] = test system: Prevotella melaninogenica; assay: In vitro antimicrobial activity against anaerobic bacteria bacteroides melaninogenicus 2736; type: functional
# Staphylococcus aureus [39] = assay: In vitro antimicrobial activity against aerobic bacteria Staphylococcus aureus X400; type: functional
# Streptococcus [40] = assay: In vitro antimicrobial activity against aerobic bacteria Streptococcus C 24; type: functional
# Staphylococcus aureus [41] = assay: In vitro antimicrobial activity against aerobic bacteria Staphylococcus aureus V41; type: functional
# Bacteroides fragilis [42] = assay: In vitro antimicrobial activity against anaerobic bacteria bacteroides fragilis 1936B,; type: functional
# Streptococcus [43] = assay: In vitro antimicrobial activity against aerobic bacteria Streptococcus B 8; type: functional
# Cutibacterium acnes = assay: In vitro antimicrobial activity against anaerobic bacteria propionibacterium acnes 79; type: functional
# Streptococcus pyogenes [44] = assay: In vivo effective dose against experimental infections in rodent caused by Streptococcus pyogenes C203 when administered sc; type: functional
# [45] = test system: Peptostreptococcus anaerobius; assay: In vitro antimicrobial activity against anaerobic bacteria eubacterium peptostreptococcus anaerobius 1428,; type: functional
# Staphylococcus aureus [46] = assay: In vivo effective dose against experimental infections in mice Staphylococcus aureus X1 when administered orally; type: functional; conditions: po
# Mus musculus [47] = assay: Peripheral plasma levels in mice after oral administration of 100 mg/kg dose for 0.25 hr; type: functional, organism-based; set-up: dose 100 mg/kg; in short: as §2
# Fusobacterium = assay: In vitro antimicrobial activity against anaerobic bacteria fusobacterium symbiosum 1470; type: functional
# Chlamydia trachomatis = assay: In vitro antimicrobial activity against chlamydia trachomatis.; type: functional
# Streptococcus pneumoniae [48] = assay: In vitro antimicrobial activity against aerobic bacteria Streptococcus pneumoniae B1-438; type: functional, streptococcus pneum
# Streptococcus pyogenes [49] = assay: In vivo effective dose against experimental infections in rodent caused by Streptococcus pyogenes C203 when administered orally; type: functional; conditions: po
# [50] = test system: Peptoniphilus asaccharolyticus; assay: In vitro antimicrobial activity against anaerobic bacteria peptococcus asaccharolyticus 1302; type: functional
# Haemophilus influenzae [51] = assay: In vitro antimicrobial activity against Haemophilus influenzae.; type: functional
# Streptococcus pyogenes [52] = assay: In vitro antimicrobial activity against Streptococcus pyogenes C203; type: functional
# Streptococcus viridans = assay: In vitro antimicrobial activity against aerobic bacteria Streptococcus viridans 9943; type: functional
# [53] = test system: Bacteroides thetaiotaomicron; assay: In vitro antimicrobial activity against anaerobic bacteria bacteroides thetaiotaomicron 1438; type: functional
# Streptococcus [54] = assay: In vitro antimicrobial activity against aerobic bacteria Streptococcus B 14; type: functional
compound,measurement,setting,value
CC[C@H]1C[C@@H](C)C(=O)/C=C/C(C)=C/[C@H](CO[C@@H]2O[C@H](C)[C@@H](O)[C@@H](OC)[C@H]2OC)[C@@H](CC)OC(=O)C[C@@H](O)[C@H](C)[C@H]1O[C@@H]1O[C@H](C)[C@@H](O)[C@H](N(C)C)[C@H]1O,MIC,Streptococcus [1],64 µg/mL
same,Concentration,Rattus norvegicus [2],8.7 µg/mL
same,Concentration,Mus musculus [3],0.9 µg/mL
same,Concentration,Mus musculus [4],2 µg/mL
same,MIC,Bacteroides fragilis [5],4 µg/mL
same,MIC,[6],4 µg/mL
same,Concentration,Rattus norvegicus [7],7.4 µg/mL
same,MIC,Enterococcus faecium,16 µg/mL
same,MIC,Streptococcus [8],8 µg/mL
same,MIC,[9],0.25 µg/mL
same,MIC,Staphylococcus aureus [10],0.5 µg/mL
same,Concentration,Mus musculus [11],2.3 µg/mL
same,MIC,Streptococcus [12],8 µg/mL
same,MIC,Haemophilus influenzae [13],16 µg/mL
same,MIC,Clostridioides difficile,< 0.5 µg/mL
same,Concentration,Mus musculus [14],0.9 µg/mL
same,MIC,Haemophilus influenzae [15],16 µg/mL
same,ED50,Streptococcus pneumoniae [16],> 20 mg/kg
same,ED50,Streptococcus pneumoniae [17],> 50 mg/kg
same,MIC,Streptococcus sanguinis,2 µg/mL
same,MIC,Staphylococcus aureus [18],0.25 µg/mL
same,MIC,Streptococcus [19],8 µg/mL
same,MIC,Bacteroides fragilis [20],4 µg/mL
same,MIC,Anaerococcus prevotii,2 µg/mL
same,Concentration,Rattus norvegicus [21],5.1 µg/mL
same,Concentration,Mus musculus [22],4.5 µg/mL
same,Concentration,Rattus norvegicus [23],7.2 µg/mL
same,MIC,[24],0.12 µg/mL
same,MIC,Phocaeicola vulgatus,2 µg/mL
same,MIC,Clostridium septicum,< 0.5 µg/mL
same,Concentration,Rattus norvegicus [25],4.6 µg/mL
same,MIC,[26],1 µg/mL
same,Concentration,Mus musculus [27],2.2 µg/mL
same,ED50,Staphylococcus aureus [28],2.2 mg/kg
same,MIC,Clostridium perfringens,2 µg/mL
same,MIC,Streptococcus [29],16 µg/mL
same,Concentration,Mus musculus [30],0.5 µg/mL
same,Concentration,Mus musculus [31],3.4 µg/mL
same,MIC,Staphylococcus aureus [32],0.25 µg/mL
same,MIC,Eikenella corrodens,4 µg/mL
same,MIC,Collinsella aerofaciens,2 µg/mL
same,MIC,Staphylococcus aureus [33],0.25 µg/mL
same,MIC,[34],> 128 µg/mL
same,Concentration,Mus musculus [35],0.8 µg/mL
same,MIC,[36],8 µg/mL
same,MIC,Streptococcus pneumoniae [37],2 µg/mL
same,MIC,[38],4 µg/mL
same,MIC,Staphylococcus aureus [39],0.5 µg/mL
same,MIC,Streptococcus [40],0.5 µg/mL
same,MIC,Staphylococcus aureus [41],0.25 µg/mL
same,MIC,Bacteroides fragilis [42],4 µg/mL
same,MIC,Streptococcus [43],8 µg/mL
same,MIC,Cutibacterium acnes,8 µg/mL
same,ED50,Streptococcus pyogenes [44],4.3 mg/kg
same,MIC,[45],< 0.5 µg/mL
same,ED50,Staphylococcus aureus [46],10 mg/kg
same,Concentration,Mus musculus [47],2.6 µg/mL
same,MIC,Fusobacterium,2 µg/mL
same,MIC,Chlamydia trachomatis,0.5 µg/mL
same,MIC,Streptococcus pneumoniae [48],> 128 µg/mL
same,ED50,Streptococcus pyogenes [49],7 mg/kg
same,MIC,[50],2 µg/mL
same,MIC,Haemophilus influenzae [51],16 µg/mL
same,MIC,Streptococcus pyogenes [52],0.5 µg/mL
same,MIC,Streptococcus viridans,> 128 µg/mL
same,MIC,[53],4 µg/mL
same,MIC,Streptococcus [54],16 µg/mL
